Screens deposited in PubChem BioAssay by several laboratories.
Shown are actives, neighbours in structure and some others; about 0.6% of the full set was active somewhere.
PMI act hi M6P = increases human PMI activity with near-saturating mannose 6-phosphate. P34949. activation factor at 20 µM. coupled PMI enzyme assay, resazurin fluorescence, 20 min; hits give high values; 1 = untreated enzyme, 0 = substrate-free blank. actives 0.34% (n = 190,000). AID 1216;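 active = activation factor of 2 or more at 20 µM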
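Material: human phosphomannose isomerase with PGI, G6PDH, diaphorase coupling enzymes. Quantity: 15 ng/mL PMI. Medium: HEPES pH 7.4 buffer with MgCl2 and Tween-20. Reagent: Near-saturating mannose-6-phosphate, 1.0 mM. Compound: 20 µM single dose. Times: enzyme reaction with compound 20 min at room temperature. Detection: resorufin fluorescence at Ex 544/Em 590 nm.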
TNAP inh no acc = blocks human TNAP activity with no phosphate acceptor present; P05186; purified TNAP, CDP-star luminescence, 30 min; inhibition, % at 20 µM; actives 0.26% (n = 200,000); AID 1012;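 active = tissue-nonspecific alkaline phosphatase inhibition above about 50% at 20 µM in the single-dose screen, limit read from the data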;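 note: 0% = DMSO negative control and 100% = EDTA positive control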
Target sequence (P05186 whole entry, looked up): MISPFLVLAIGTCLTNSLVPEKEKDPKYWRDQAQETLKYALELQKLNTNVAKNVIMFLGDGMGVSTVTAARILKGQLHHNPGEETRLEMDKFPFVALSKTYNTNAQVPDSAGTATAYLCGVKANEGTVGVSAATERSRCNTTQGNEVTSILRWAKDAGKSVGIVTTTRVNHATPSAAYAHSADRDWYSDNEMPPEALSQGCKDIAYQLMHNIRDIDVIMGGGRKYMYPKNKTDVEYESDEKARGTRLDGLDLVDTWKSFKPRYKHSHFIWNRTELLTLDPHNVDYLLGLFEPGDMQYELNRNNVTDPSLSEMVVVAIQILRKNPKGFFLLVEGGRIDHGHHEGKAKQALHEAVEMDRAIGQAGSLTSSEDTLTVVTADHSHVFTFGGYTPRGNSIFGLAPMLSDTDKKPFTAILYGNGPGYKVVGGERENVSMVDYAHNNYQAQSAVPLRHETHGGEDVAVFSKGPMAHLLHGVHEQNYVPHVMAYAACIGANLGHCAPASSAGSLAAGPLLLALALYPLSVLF
TNAP act hi DEA = activators of human TNAP at high phosphate acceptor concentration; P05186; purified TNAP, CDP-star luminescence, 1 M DEA, 30 min; hits give high values; 0 = EDTA background, 1 = DMSO-only activity; activation factor at 20 µM; 200,000 tested, under 10 active;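 active = activation factor at least 2 at 20 µM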
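Assay system: human TNAP; Input: enzyme diluted 1/800 final; Reagent: CDP-star luminogenic substrate at 100 µM final; Timing: 30 min, room temperature; Signal: luminescence; Evaluation: TNAP activation factor scaled between EDTA and DMSO control wells.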
TNAP inh hiacc = inhibitors of human TNAP at high phosphate acceptor concentration; P05186; purified TNAP, CDP-star luminescence, 1 M DEA; inhibition, % at 20 µM; actives 0.03% (n = 200,000);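 active = over 50% inhibition of tissue-nonspecific alkaline phosphatase at 20 µM in the single-dose screen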;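 note: plate controls were DMSO wells for no effect and EDTA-quenched wells as full inhibition for full effect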
PMI activator = phosphomannose isomerase (human) activation | P34949 | purified human PMI, coupled resazurin fluorescence, 20 min; hits give high values; 1 = vehicle control, 0 substrate-free wells | activation factor at 20 µM | actives 0.005% (n = 190,000) | AID 1214;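 active = activation factor of 2 or more at 20 µM, relative to plate controls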
Rad51 HR inh = Rad51 (human) homologous recombination inhibition; Q06609; hRad51 DNA strand exchange, fluorescence dequenching; inhibition, % at 10 µM; actives 0.085% (n = 200,000);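 active = inhibition above 40% at the single screening dose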;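 note: 0% = DMSO control wells and 100% = blanks with heterologous ssDNA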
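Read-out basis: percent inhibition relative to plate controls and blanks / Assay system: human Rad51 nucleoprotein filaments preassembled on unlabelled ssDNA / Timing: filaments 15 min 37 °C, then compound 30 min / Control set: per-plate controls and blanks / Technique: fluorescence dequenching at 485/520 nm / Compound: 10 µM final, single point / Also added: Fluorescein- and BHQ1-tagged 47-mer duplex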
* = called active by the depositor; x = not tested or not shown.

SMILES | PMI act hi M6P | TNAP inh no acc | TNAP act hi DEA | TNAP inh hiacc | PMI activator | Rad51 HR inh
O=C(CN1CCCCC1)Nc1ccc(C(F)(F)F)cc1Cl | x | x | x | x | x | 23
CN1C(=O)c2oc3ccccc3c(=O)c2C1c1ccncc1 (stereo not drawn) | 2.3* | -4 | 1 | 0 | 1.6 | 9
CC(C)c1ccccc1NC(=O)COC(=O)c1c2c(nc3ccccc13)CCN(Cc1ccccc1)C2 | 2.1* | -11 | 1 | -5 | 1.5 | 3
Cc1ccc(NC(=O)Cc2c(Cl)cccc2Cl)cc1S(=O)(=O)N(C)C | 1 | -19 | 1 | -1 | 1 | 13
COCCn1c(=NC(=O)CSC(C)=O)sc2cc(F)ccc21 | 0.9 | -8 | 0.9 | 13 | 1 | 83*
Cc1ccccc1-n1c(SCC(=O)N2CCN(c3ccccc3)CC2)nnc1-c1ccncc1 | 1 | 3 | 1 | -3 | 1 | -2
CN(C)c1ccc(/C=C/C=C2/SC(=S)N(c3ccccc3)C2=O)cc1 | 0.7 | 55* | 0.5 | 54* | 0.8 | -55
CC(=O)/C(=N/Nc1ccccc1)Sc1nnc(CCc2ccccc2)n1-c1ccccc1 | 0.9 | -24 | 1 | 2 | 0.9 | 11
CCOc1cc(/C=C2\C(=O)N(c3nc(-c4ccc(Br)cc4)cs3)N=C2c2ccccc2)ccc1O | 1.3 | 30 | 0.8 | 22 | 1.1 | x
CC1=CC(C)(C)N(C(=O)c2ccc(F)cc2)c2cc3c(cc21)OCO3 | 0.9 | -5 | 1 | -2 | 0.9 | x
O=c1[nH][nH]c(-c2ccccc2O)c1C(C[N+](=O)[O-])c1cccc(Cl)c1 (stereo not drawn) | 1.1 | 49 | 0.6 | 42 | 1 | 0
Cc1cccc2cc3c(N)c(C(=O)N4CCOCC4)sc3nc12 | 2.1* | -8 | 1 | 1 | 1.3 | -8
Fc1ccc(-c2[nH]ncc2-c2nnnn2-c2ccccc2)c(F)c1 | 0.9 | 84* | 0.9 | 6 | 0.9 | 0
CCn1c(CSc2nc3ccccc3s2)nnc1SCC(=O)c1ccc(Cl)cc1 | 1 | -10 | 1 | -3 | 1 | -1
O=C(O)/C=C/c1ccc(O)c(O)c1 | 0.8 | 55* | 1 | -4 | 0.4 | 2
Cc1cccc(-n2ccnc2SCC(=O)Nc2cc(C)on2)c1 | 0.9 | -5 | 1 | 0 | 0.9 | -3
O=C(NC(=S)Nc1nc(-c2ccc(Br)cc2)cs1)c1cccnc1 | 2.5* | 2 | 1 | 1 | 1.5 | -1
CCn1c(SCC(=O)c2ccc(O)c(O)c2)nnc1-c1ccccc1 | 0.7 | 50* | 0.9 | 6 | 0.7 | x
Cc1cc2oc(=O)cc(CN3CCCc4ccccc43)c2cc1C | 2.3* | -10 | 1 | -2 | 1.1 | -26
CCCCc1c(C)nc2ccc(Br)cc2c1SCCC#N | 0.9 | -13 | 1 | -3 | 0.9 | -5
Cc1nn(-c2ccccc2)c(C)c1/C=N/NC(=O)c1cc(-c2ccc(Cl)s2)[nH]n1 | 0.9 | 67* | 0.9 | 7 | 0.8 | 6
O=C(O)c1cc(-c2cccs2)[nH]n1 | 1 | 83* | 1.1 | -7 | 1 | x
Cc1ccc(CNC(=O)CSc2nc3c(sc4ccccc43)c(=O)n2CCCN2CCCC2)cc1 | 0.9 | -8 | 1 | -4 | 1 | 43*
O=C(O)CC1SC(=Nc2ccc(O)cc2)NC1=O (stereo not drawn) | 1.1 | 54* | 1.1 | -6 | 1.1 | 2
O=C(NCc1cccs1)c1nc(-c2cccs2)no1 | 1 | -11 | 1 | -2 | 1.1 | 41*
SMILES | PMI act hi M6P | TNAP inh no acc | TNAP act hi DEA | TNAP inh hiacc | PMI activator | Rad51 HR inh
Cc1ccc(C(=O)NS(=O)(=O)c2ccc(N=NN(C)C)cc2)cc1 | 2* | -4 | 1 | -3 | 1.6 | -58
Cc1cc(C)c(S(=O)(=O)Nc2ccc3[nH]c(=O)[nH]c3c2)c(C)c1 | 1 | -16 | 1.1 | -7 | 1 | -5
O=S(=O)(c1ccc(S(=O)(=O)N(Cc2ccc(F)cc2)C2CCCC2)cc1)N1CCCC1 | 1 | 5 | 1.1 | -5 | 1.1 | 4
COc1cc(/C=C2\C(=O)N(c3ccc(NC(C)=O)cc3)N=C2c2ccccc2)ccc1O | 0.7 | 55* | 0.6 | 42 | 0.9 | 0
Fc1ccc(-n2nnnc2-c2ccccc2Cl)cc1 | 1 | -10 | 1.1 | -5 | 1 | -14
O=C(Nc1ccc(Cl)cn1)Nc1ccc(Cl)cn1 | 1.1 | -8 | 1.1 | -5 | 1 | 5
CCOc1ccc(C2C=C(c3ccccc3)Nc3ncnn32)cc1 (stereo not drawn) | 1.1 | -5 | 1 | -2 | 1.1 | -47
CCOC(=O)c1sc(-n2[nH]c(C)cc2=O)nc1C | 2.4* | 7 | 1 | 2 | 1.6 | 6
COc1cc2cccc(OC)c(=O)c2c(O)c1OC | 1 | 11 | 1 | 1 | 0.9 | 13
S=c1nc(-c2ccccc2)c(-c2ccccc2)n[nH]1 | x | x | x | x | x | 22
CCOC(=O)C1(C)/C(=N/Nc2ccc(S(N)(=O)=O)cc2)C(=O)C(=O)N1c1ccccc1 (stereo not drawn) | 0.7 | 31 | 0.6 | 37 | 1.1 | 10
COC(=O)c1c(NC(=O)c2ccc(C)cc2)csc1C | x | x | x | x | x | 0
COc1ccc(-c2c3c([nH]c(=S)c2C#N)CCC3)cc1 | 2.1* | 1 | 1 | 1 | 1.6 | -3
CC(=O)c1c(N2CCN(Cc3ccccc3)CC2)nc(=S)n(-c2ccccc2)c1C | 2.1* | -10 | 1 | -2 | 1.6 | -31
COC(=O)C1=NN(N=O)C2(CC(=O)N(c3cc(C)cc(C)c3)C2=O)C1 (stereo not drawn) | 2* | -13 | 1.1 | -6 | 1.5 | 7
COc1cccc(NC(=O)c2oc3ccccc3c2NC(C)=O)c1 | 0.9 | -3 | 1 | 0 | 0.9 | 112*
C/C(=N\Nc1ccc(F)cc1)c1ccncc1 | 2.5* | -8 | 1 | 2 | 1.6 | 4
COc1ccc2c(c1)CCc1c-2n[nH]c1C(=O)O | 0.9 | 86* | 1 | -3 | 0.9 | 9
COc1ccc(C(=O)c2ccccc2)cc1 | 1.1 | -3 | 1 | 2 | 1.2 | 5
O=C(NCc1cccs1)c1csc2c1CCCCC2 | 1 | -6 | 1 | 1 | 1 | 3
O=C1CCN(N=Nc2cccc(Cl)c2)N1 | 2.2* | -4 | 1 | 4 | 1.8 | 6
COc1ccc(C(=O)c2ccc(CC(=O)O)s2)cc1 | 2.4* | -7 | 1 | 4 | 1.6 | 8
